# An excerpt weighted towards active compounds, which were near 2.4% of everything screened.
# PP5 inh: blocks human protein phosphatase 5 activity; AID 1987; P53041; purified PP5c, OMFP substrate fluorescence; inhibition, % at 6.7 µM; 320,000 compounds, 0.18% hits;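 active = inhibition above the campaign's mean inhibition across all tested compounds plus 3 SD, cut at about 9.5% in these data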;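 note: 0% = DMSO only and 100% = 100 µM cantharidin control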
# Target sequence (P53041 whole entry, looked up): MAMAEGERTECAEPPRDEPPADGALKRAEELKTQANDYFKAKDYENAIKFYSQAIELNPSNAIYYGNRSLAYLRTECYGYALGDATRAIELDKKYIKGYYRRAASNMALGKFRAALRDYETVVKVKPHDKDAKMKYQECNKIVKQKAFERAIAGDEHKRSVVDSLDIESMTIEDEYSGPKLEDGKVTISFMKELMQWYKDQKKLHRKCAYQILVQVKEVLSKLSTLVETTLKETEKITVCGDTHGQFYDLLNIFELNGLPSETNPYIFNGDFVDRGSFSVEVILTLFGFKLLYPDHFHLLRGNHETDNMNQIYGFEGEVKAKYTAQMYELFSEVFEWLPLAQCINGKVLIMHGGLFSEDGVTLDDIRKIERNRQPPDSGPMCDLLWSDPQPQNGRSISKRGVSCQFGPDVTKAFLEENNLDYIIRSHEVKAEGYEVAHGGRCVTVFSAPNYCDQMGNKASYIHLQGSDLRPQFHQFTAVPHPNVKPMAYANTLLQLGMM
# pCIP destab: lowers stability of the mouse p/CIP coactivator protein; Q05BA5; F442A p/CIP-EGFP cells, EGFP fluorescence, 16 h; decrease of EGFP signal, % at 10 µM; 290,000 compounds, 0.01% hits;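 active = EGFP signal decrease of at least 30% at 10 µM or well 3 SD below plate mean, unless failing retest; inactive = the rest, including hits failing retest or dose response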
# T cruzi inh: T. cruzi replication inhibition. T. cruzi beta-gal in NIH3T3, luminescence, 90 h. 300,000 compounds, 1.4% hits. inhibition, % (test concentration not listed). AID 1885;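 active = mean inhibition across valid replicates above about 55%, limit read from the data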;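 note: signal also drops with host cell toxicity which is not excluded here; 0% = plate median of DMSO wells and 100% = zero luminescence signal; higher percent means less beta-gal luminescence so fewer parasites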
#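 compound dosing = single 50 nL compound addition per well in DMSO | material = NIH/3T3 host cells with β-galactosidase reporter T. cruzi | input = 5,000 host fibroblasts per well | timing = ≥90 h infection period, 3 h prior cell attachment | read-out basis = percent inhibition of parasite-derived β-gal signal | detection = GalScreen β-gal luminescence, detergent lysis, 60 min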
# JMJD2C inh: human JMJD2C demethylase inhibition | inhibition, % at 2.35 µM | AID 2099 | 330,000 compounds, 0.069% hits | GST-JMJD2C(1-420) H3K9me3 demethylation, DELFIA europium | Q9H3R0;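 active = more than half of a compound's replicate wells show inhibition beyond 50%, single wells judged on their own value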;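 note: signal counts dimethyl H3K9 product captured on neutravidin plate; 0% = median of DMSO wells and 100% = 0.3 times that DMSO median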
# Fh CTSL1 inh: blocks F. hepatica cathepsin L1 in PFM18AAP counter-screen; recombinant F. hepatica cathepsin L1, Z-Leu-Arg-MCA fluorescence; inhibition, % at 5.96 µM; 300,000 compounds, 0.49% hits; AID 1906;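 active = inhibition above the mean of all tested compounds plus 3 SD, set per screening campaign, cut at about 17% in these data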;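 note: 0% = plate median of test compound wells and 100% = 1 µM Z-Phe-Ala-diazomethylketone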
# H9c2 protect: modulators protecting cardiomyocytes from myocardial damage; H9c2 cardiomyocytes, H2O2 injury protection, ATPLite, 2 h; 360,000 compounds, 0.63% hits; protection from H2O2 cell death, % at 20 µM;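 active = compounds giving at least 50% protection of heart cells from peroxide-induced death in the single-dose screen, raw or plate-pattern-corrected value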;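 note: 0% = DMSO wells with peroxide and 100% = DMSO wells without peroxide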
# An asterisk follows results filed as active; · = not tested or not shown; ! = a repeat was not active.
SMILES,PP5 inh,pCIP destab,T cruzi inh,JMJD2C inh,Fh CTSL1 inh,H9c2 protect
Oc1ccc(Cl)cc1/C=N/c1nccs1,-2.6,1.9,-20.6,-2.7,0.7,16.3
NC(=S)N/N=C/c1c[nH]c2ccc(OCc3ccccc3)cc12,4.1,-5.6,45.4,7.2,54.5*,11.1
CCOC(=O)N1CCN(S(=O)(=O)c2ccc(C(=O)NNc3nc4cc(C)cc(C)c4s3)cc2)CC1,5.9,-13.5,48.5,76.7,0.7,55.9*
CCS(=O)(=O)NCC(c1cccnc1)N1CCN(c2ccc(OC)cc2)CC1 (stereo not drawn),1.9,-1.8,57.7*,2.4,-5.2,8.7
Fc1ccc(SCCc2ccncc2)cc1,1.9,-15.6,67.6*!,1.9,0.4,-1.1
O=C(NCCc1c[nH]c2ccccc12)C(=O)NCC(c1ccco1)N1CCN(c2ccccc2F)CC1 (stereo not drawn),5.9,1.5,20.2,1.5,1.6,62.6*
O=C(Nc1nc(-c2ccccc2)cs1)C1CCCN(S(=O)(=O)c2cccc([N+](=O)[O-])c2)C1 (stereo not drawn),0.0,6.8,73.8*,20.7,-1.2,-6.8
Cc1cc(C(=O)CCC(=O)N(C)CC(=O)Nc2ccc(OC(F)(F)F)cc2)c(C)s1,·,·,·,·,·,-6.2
CC(C)C(NC=C1C(=O)OC(C)(C)OC1=O)C(=O)O (stereo not drawn),-0.5,1.0,-10.2,-3.7,0.0,4.3
O=c1c2ccccc2nc(/C=C/c2cc(Br)ccc2O)n1CCCO,4.5,3.9,0.5,5.4,-4.7,50.0*
CCOC(=O)N1CCc2[nH]c3ccc(C)cc3c2C1,2.1,-0.5,4.2,-13.2,-3.3,-2.6
COc1ccc(NC(=O)NNC(=O)COc2ccc3cc(Br)ccc3c2)c(OC)c1,-1.3,-1.2,11.2,-5.4,2.0,3.9
CCOC(=O)C1C(=O)CC(C)(O)C(C(=O)OCC)C1c1ccc(N(CC)CC)cc1 (stereo not drawn),2.3,-14.7,7.6,4.7,-1.5,12.2
COc1ccc(NC(=O)c2ccc([N+](=O)[O-])cc2[N+](=O)[O-])c(OC)c1,-0.6,-7.9,61.2*,-1.2,-1.5,-0.4
CC(C)(CNC(=O)c1cc(Cl)c(O)c(Cl)c1)N1CCCCC1,1.0,4.0,3.7,9.8,-1.1,-1.1
CN(C)C(=O)c1ccc(NC(=O)COc2cccc3c2OC(C)(C)C3)cc1,·,·,·,·,·,3.8
O=C(CN1CCC(NC(=O)Nc2ccccc2)CC1)Nc1ccc([N+](=O)[O-])cc1,-0.9,-3.4,0.8,-7.0,2.7,1.8
COc1ccc(/C=N/Nc2cc(C)nc3c(C)cccc23)cc1,3.4,-3.5,74.2*,-4.0,6.0,-19.3
COc1ccc(-c2nnnn2C)cc1S(=O)(=O)Nc1ccc(C)cc1C,-0.2,-10.2,-3.8,2.9,2.2,9.4
CC(C)(C)c1ccc(-c2nc3c(C#N)c(-c4ccc5c(c4)OCO5)ccn3n2)cc1,3.1,-11.2,63.9*,-0.1,-1.2,-9.2
Cc1ccc(Cn2nc(C)c(NC(=O)CCCn3nc([N+](=O)[O-])c(Cl)c3C)c2C)cc1,1.8,-5.0,38.8,-2.2,2.2,5.9
O=C(COc1ccccc1[N+](=O)[O-])Nc1ccc(N2CCN(C(=O)c3cccs3)CC2)cc1,4.2,-18.8,24.8,3.1,-1.3,65.9*
O=C(Nc1nc(-c2ccccc2)cs1)c1cccc([N+](=O)[O-])c1,1.6,-12.7,54.6*,2.8,2.5,-6.4
Cc1ccc(-c2n[nH]c(=O)c3ccccc23)cc1S(=O)(=O)Nc1ccc(F)cc1,0.7,2.0,18.9,-2.7,-3.2,45.9
Cc1ccc(-c2n[nH]c(=O)c3ccccc23)cc1S(N)(=O)=O,-0.8,4.5,-6.0,1.8,-0.5,57.1*
SMILES,PP5 inh,pCIP destab,T cruzi inh,JMJD2C inh,Fh CTSL1 inh,H9c2 protect
Cc1ccc(S(=O)(=O)N2CCC[C@H]2C(=O)OCC(=O)N2CCc3ccccc32)cc1,·,·,·,-8.8,·,14.0
Cc1ccc(C)c(Nc2c([N+](=O)[O-])cc(C(=O)N3CC(=O)Nc4ccccc43)cc2[N+](=O)[O-])c1,3.6,4.9,65.7*,5.2,4.6,19.4
CCc1cc(/C(Cc2ccc3ccccc3n2)=N\O)c(O)cc1O,5.4,-20.4,-3.6,-30.7,-10.1,-25.8
O=C(NC1CCCCCCC1)c1cc([N+](=O)[O-])ccc1Cl,2.4,-8.9,-3.6,18.7,-4.6,9.2
N#Cc1cc(O)c(-n2nnc3ccccc32)cc1C#N,0.4,-4.0,-14.2,-9.4,6.5,-9.7
CCN1CCN(c2cc(C)c3cc(NC(=S)N4CCCCC4)ccc3n2)CC1,3.4,-1.9,57.7*,-17.6,-0.8,0.3
CCN1C[C@@H]2[C@@H]3C(=O)N(C)C(=O)[C@@H]3[C@](Cc3ccccc3)(C1=O)N2C(=O)c1ccc(C(C)(C)C)cc1,·,·,·,·,·,16.7
COc1ccc(NC(=O)C2Cc3c(-c4ccc5c(c4)OCO5)ccnc3O2)cc1OC (stereo not drawn),·,·,·,·,·,-8.8
CC(NC=C1C(=O)OC(C)(C)OC1=O)C(=O)O (stereo not drawn),0.4,11.6,55.3*,0.1,1.5,-4.7
Cc1noc(/C=C/N(C)C)c1S(=O)(=O)N1CCCC(C(=O)NC2CCCCC2)C1 (stereo not drawn),-0.6,5.2,61.8*,-8.2,8.2,3.6
O=C(N/N=C/c1cc(Cl)cc([N+](=O)[O-])c1O)c1ccc2c(c1)OCO2,-6.3,-1.0,57.5*,8.0,9.0,2.9
COC(=O)CCC/C=C1/SCC(NC(=O)c2ccccc2)C1O (stereo not drawn),0.3,-31.8,5.6,16.8,47.9*,-0.9
O=C(N/N=C/c1cc2c(cc1Br)OCO2)c1ccccn1,2.0,6.7,-11.7,2.8,5.2,-5.9
NS(=O)(=O)c1ccc(CCNC(=O)CCNS(=O)(=O)c2ccccc2C(F)(F)F)cc1,1.0,·,·,-0.6,·,0.3
OC1(c2cccc(C(F)(F)F)c2)CCNCC1,1.9,-12.3,-3.6,9.7,-4.5,-2.2
CCC(C)(C)c1ccc(OCCCC[n+]2cccc(C)c2)c(C(C)(C)CC)c1,·,1.3,59.6*,0.5,·,-10.5
O=C(CSc1ncn[nH]1)N1CCOCC1,4.1,-7.9,-5.5,9.5,59.9*,8.2
COc1ccc(N2CCN(C(CNC(=O)C(=O)NCCCn3ccnc3)c3cccnc3)CC2)cc1 (stereo not drawn),-1.1,-5.7,62.7*,-5.0,-5.0,0.7
COc1ccc(Cl)cc1NC(=S)NNC(=O)c1cccs1,1.1,7.2,-4.7,11.2,1.5,-13.4
O=C(Nc1cccc(Cl)c1)Nc1csc([N+](=O)[O-])c1,4.0,-11.7,63.8*,-4.6,0.0,-15.2
CCN(CC)c1ccc(/C=N/NC(=O)c2ccoc2C)c(O)c1,2.7,-5.9,57.3*,-5.2,-0.5,27.3
